# Measurements as given in ChEMBL document CHEMBL1153285, “Synthesis and SAR of piperazinyl-N-phenylbenzamides as inhibitors of hepatitis C virus RNA replication in cell culture” (Bioorg Med Chem Lett, 2009).
# The source made the active and inactive calls. The rule behind the calls is not given here.
# System: Hepacivirus hominis
# Experiment: Inhibition of helicase activity of HCV NS3/4A protease up to 10 uM
# Details: not given
# Method in brief: (§1)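 Cell-free assays used purified protein, either the full-length NS3-4A complex or the separate protease and helicase domains. Compound was tested at concentrations up to 10 µM.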
row,Activity,SMILES
1,inactive,CC(C)(C)OC(=O)N1CCN(c2ccc(C(=O)Nc3ccc(O)cc3)cc2)CC1

# System: Hepacivirus hominis
# Experiment: Inhibition of HCV NS5B deltaC55 polymerase
# Details: not given
# Method in brief: (§2)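 Cell-free polymerase assays used purified NS5B in its ΔC55 and ΔC21 truncated forms.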
row,Activity,SMILES
1,inactive,CC(C)(C)OC(=O)N1CCN(c2ccc(C(=O)Nc3ccc(O)cc3)cc2)CC1

# System: Hepacivirus hominis
# Experiment: Inhibition of ATPase activity of HCV NS3/4A protease up to 10 uM
# Details: not given
# Method in brief: as §1
row,Activity,SMILES
1,inactive,CC(C)(C)OC(=O)N1CCN(c2ccc(C(=O)Nc3ccc(O)cc3)cc2)CC1

# System: Hepatitis C virus
# Experiment: Antiviral activity against HCV infected in human HUH7 cells assessed as inhibition of viral subgenomic RNA replication in presence of 10% fetal calf serum
# Type: functional, organism-based, Hepacivirus hominis
# Details: Huh-7
# Method in brief: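 Replication of subgenomic HCV RNA was measured in HUH-7 replicon cells using a modified Bartenschlager procedure. Results are reported as EC50 in µM.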
row,EC50,SMILES
1,1600 nM,CC(C)(C)OC(=O)C1CCN(c2ccc(C(=O)Nc3ccc(O)cc3)cc2)CC1
2,9600 nM,CCOC(=O)N1CCN(c2ccc(C(=O)Nc3ccc(O)cc3)cc2)CC1
3,19600 nM,O=C(Nc1ccc(O)cc1)c1ccc(N2CCN(C(=O)Nc3ccccc3)CC2)cc1
4,> 10000 nM,CN(CCNC(=O)OC(C)(C)C)c1ccc(C(=O)Nc2ccc(O)cc2)cc1
5,690 nM,CC(C)(C)OC(=O)N1CCN(c2ccc(C(=O)Nc3ccc(C(=O)c4ccccc4)cc3)cc2)CC1
6,140 nM,CC(C)(C)OC(=O)N1CCN(c2ccc(C(=O)Nc3ccc(/C=C/c4ccc(O)cc4)cc3)cc2)CC1
7,160 nM,CC(C)(C)OC(=O)N1CCN(c2ccc(C(=O)Nc3ccc(O)cc3)cc2)CC1
8,5600 nM,CC(C)(C)OC(=O)N1CCN(c2ccc(C(=O)Nc3ccc(C#N)cc3)cc2)CC1
9,> 10000 nM,CC(C)(C)OC(=O)N1CCN(c2ccc(C(=O)N[C@H]3CC[C@H](O)CC3)cc2)CC1
10,> 10000 nM,CC(=O)Nc1ccc(NC(=O)c2ccc(N3CCN(C(=O)OC(C)(C)C)CC3)cc2)cc1
11,> 10000 nM,CN(C)c1ccc(NC(=O)c2ccc(N3CCN(C(=O)OC(C)(C)C)CC3)cc2)cc1
12,580 nM,CC(C)(C)OC(=O)N1CCN(c2ccc(C(=O)Nc3cccc(Br)c3)cc2)CC1
13,> 10000 nM,CC(C)(C)OC(=O)N1CCN(c2ccc(C(=O)Nc3cc[n+]([O-])cc3)cc2)CC1
14,780 nM,CC(C)(C)C(=O)N1CCN(c2ccc(C(=O)Nc3ccc(O)cc3)cc2)CC1
15,470 nM,CC(C)(C)NC(=O)N1CCN(c2ccc(C(=O)Nc3ccc(O)cc3)cc2)CC1
16,4100 nM,O=C(Nc1ccc(O)cc1)c1ccc(N2CCN(C(=O)Oc3ccccc3)CC2)cc1
17,> 10000 nM,CC(C)(C)OC(=O)N1CCN(c2cccc(C(=O)Nc3ccc(O)cc3)c2)CC1
18,550 nM,O=C(Nc1ccc(O)cc1)c1ccc(N2CCN(C(=O)OCc3ccccc3)CC2)cc1
19,> 10000 nM,CC(C)(C)OC(=O)N1CCN(c2ccc(C(=O)Nc3ccccc3)cc2)CC1
20,2700 nM,O=C(Nc1ccc(O)cc1)c1ccc(N2CCN(C(=O)NCc3ccccc3)CC2)cc1
21,1700 nM,CC(C)(C)OC(=O)N1CCC(c2ccc(C(=O)Nc3ccc(O)cc3)cc2)CC1
22,> 10000 nM,CC(C)(C)OC(=O)N1CCN(c2ccc(C(=O)Nc3ccc(F)cc3)cc2)CC1
23,> 10000 nM,CN(C(=O)c1ccc(N2CCN(C(=O)OC(C)(C)C)CC2)cc1)c1ccc(O)cc1

# System: Hepacivirus hominis
# Experiment: Inhibition of HCV NS5B deltaC21 polymerase
# Details: not given
# Method in brief: as §2
row,Activity,SMILES
1,inactive,CC(C)(C)OC(=O)N1CCN(c2ccc(C(=O)Nc3ccc(O)cc3)cc2)CC1
